{"data": "Measured values of several laboratories"}
{"SMILES": "O=C(N/N=C/c1ccc2ccccc2c1)c1ccc(O)cc1", "test system": "male C57BL/6 mouse, plasma", "setting": "intraperitoneal, 30 mg/kg, 2 h", "concentration": "~200 nM"}
{"SMILES": "COc1cc(F)c([C@@H]2CNC(=O)[C@H]2NC(=O)Nc2ccccc2)c(F)c1", "test system": "C57BL/6 mouse, plasma", "setting": "oral, 3 mg/kg, 2 h", "concentration": "84 nM"}
{"SMILES": "O=c1nc(N2CCN(CC3CCCCC3)CC2)sc2c([N+](=O)[O-])cc(C(F)(F)F)cc12", "test system": "CD-1 mouse, lung", "setting": "intravenous, 10 mg/kg, 15 min", "concentration": "2830 ng/mL"}
{"SMILES": "COc1ccc2[nH]c3c(C)c4ccnc(C(=O)N[C@H](C)CN(C)C)c4cc3c2c1", "test system": "male C57BL/6 mouse, plasma", "setting": "intraperitoneal, 10 mg/kg, 2 h, single dose", "concentration": "40 nM"}
{"SMILES": "COc1cc(C)c(Sc2cnc(NC(=O)c3ccc(N4CCN(CCCCCCCNC(=O)COc5cccc6c5C(=O)N(C5CCC(=O)NC5=O)C6=O)CC4)cc3)s2)cc1C(=O)N1CCN(C(C)=O)CC1 (stereo not drawn)", "test system": "male C57BL/6 mouse, plasma", "setting": "intraperitoneal, 10 mg/kg, 8 h, single dose", "concentration": "~100 nM"}
{"SMILES": "Cc1c2ccnc(C(=O)N[C@H](C)CN(C)C)c2cc2c3cc(O)ccc3n(C)c12", "test system": "male C57BL/6 mouse, brain", "setting": "intraperitoneal, 10 mg/kg, 2 h, single dose", "concentration": "80 nM"}
{"SMILES": "[2H]c1c([2H])c([2H])c(-c2ccc([C@H](Cn3ccnc3)NC(=O)c3ccc(-c4nnc(-c5ccccc5)o4)cc3)c(Cl)c2)c([2H])c1[2H]", "test system": "BALB/c mouse, liver", "setting": "oral, 25 mg/kg, 4 h, single dose", "concentration": "17000 nM"}
{"SMILES": "CSc1cc(Oc2ccnc3[nH]c(=O)cnc23)ccc1NC(=O)Nc1cc(C(C)(C)C)nn1-c1ccccc1", "test system": "BALB/c mouse, plasma", "setting": "oral, 10 mg/kg/day, 14 h", "concentration": "~1000 nM"}
{"SMILES": "O=S(=O)(c1ccc(-c2ccc3nccc(Nc4ccncn4)c3c2)cc1)N1CCOCC1", "test system": "female BALB/c mouse, plasma", "setting": "intraperitoneal, 10 mg/kg, 8 h", "concentration": "2.16 ng/mL"}
{"SMILES": "CC(C)Oc1cccc(-c2cnc(N3CCC(C(N)=O)CC3)s2)c1", "test system": "male Swiss mouse, plasma", "setting": "oral, 30 mg/kg, 24 h, single dose", "concentration": "20.6 ng/mL"}
{"SMILES": "O=S(=O)(c1cccc(C(F)(F)F)c1)N1c2cc(OCc3c(Cl)cncc3Cl)ccc2CC1C(F)(F)F (stereo not drawn)", "test system": "mouse, plasma", "setting": "intraperitoneal, 10 mg/kg, 2 h", "concentration": "600 nM"}
{"SMILES": "c1ccc(-c2nc(N3CCC(c4ccccn4)C3)c3ccccc3n2)nc1 (stereo not drawn)", "test system": "female BALB/c mouse, plasma", "setting": "oral, 50 mg/kg, 24 h", "concentration": "63.5 ng/mL"}
{"SMILES": "O=S(=O)(c1cccc(C(F)(F)F)c1)N1CCc2ccc(OCc3c(F)cncc3Cl)cc21", "test system": "mouse, plasma", "setting": "intraperitoneal, 10 mg/kg, 2 h", "concentration": "410 nM"}
{"SMILES": "Cc1ccc(-c2cccc3cnc(Nc4ccc(C(=O)N5CCOCC5)cc4)nc23)cn1", "test system": "mouse, brain", "setting": "intraperitoneal, 10 mg/kg, 2 h", "concentration": "0 nM"}
{"SMILES": "CC(C)(Nc1nc(-c2ccccn2)nc2ccccc12)c1ccccn1", "test system": "female BALB/c mouse, plasma", "setting": "oral, 50 mg/kg, 1 h", "concentration": "4740 ng/mL"}
{"SMILES": "O=S(=O)(c1cccc(C(F)(F)F)c1)N1CCc2ccc(OCc3c(Cl)cncc3Cl)cc21", "test system": "mouse, plasma", "setting": "intraperitoneal, 10 mg/kg, 4 h", "concentration": "620 nM"}
{"SMILES": "O=C(O)C1CCN(c2ncc(-c3ccc4c(c3)OCCCO4)s2)CC1", "test system": "male Swiss mouse, plasma", "setting": "oral, 30 mg/kg, 8 h, single dose", "concentration": "4540 ng/mL"}
{"SMILES": "O=c1cc(-c2ccccc2)oc2c(O)c(O)ccc12", "test system": "male CD-1 mouse, plasma", "setting": "oral, 50 mg/kg, 4 h", "concentration": "24 ng/mL"}
{"SMILES": "CC(C)Cc1nn(C)c(=O)c2c(SCCCO)n(Cc3cccc4ccccc34)cc12", "test system": "mouse, plasma", "setting": "intraperitoneal, 20 mg/kg, 7 days, single dose", "concentration": "0 nM"}
{"SMILES": "CC(C)CN(C[C@@H](O)[C@H](Cc1ccccc1)NC(=O)O[C@H]1CO[C@H]2OCC[C@H]21)S(=O)(=O)c1ccc(N)cc1", "test system": "BALB/c mouse, brain", "setting": "intravenous, 2.5 mg/kg, 3 h", "concentration": "1.19 ng/g"}
{"SMILES": "O=S(=O)(c1cccc(C(F)(F)F)n1)N1CCc2ccc(OCc3c(F)cccc3Cl)cc21", "test system": "mouse, plasma", "setting": "intraperitoneal, 10 mg/kg, 2 h", "concentration": "290 nM"}
